Assay results published in ChEMBL document CHEMBL2385053, “Novel isoquinoline derivatives as antimicrobial agents” (2013).

How the values were obtained:
Trichoderma viride [1] = assay: Fungicidal activity against Trichoderma viride CECT 2423 at 0.2 mg/disk after 72 hrs by paper disk-agar diffusion method; assay type: functional
Summary of the method: (§1)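 Fungi were grown on potato dextrose agar (PDA) for 7 days at 28 °C. Conidia were suspended to ~10⁶/mL in 0.05% Tween 80 in sterile water, and 1 mL was mixed into 15 mL PDA. Four 0.5 cm paper disks (0.2 mg/disk) were placed on the set agar. Controls were vehicle-only disks and benomyl at species-dependent doses. The inhibition zone was read in mm at 72 h as the mean ± SE of three independent experiments.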

Bacillus cereus [2] = assay: Bactericidal activity against Bacillus cereus CECT 148 at 0.2 mg/disk after 24 hrs by paper disk-agar diffusion method; assay type: functional
Summary of the method: (§2)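 Each bacterial strain was taken from a 24-h culture on solid medium, reactivated in Nutrient Broth, and grown a further 24 h at 28 or 37 °C depending on the strain. 1 mL of suspension was mixed with 15 mL Plate Count Agar. Four 0.5 cm paper disks (0.2 mg/disk) were placed on the set agar. Controls were vehicle-only disks and tetracycline. Plates were incubated 24 h, dark, 28 or 37 °C. The inhibition zone was read in mm as the mean ± SE of three independent experiments.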

[3] = test system: Phytophthora citrophthora; assay: Fungicidal activity against Phytophthora citrophthora CECT 2353 at 0.2 mg/disk after 72 hrs by paper disk-agar diffusion method; assay type: functional; summary of the method: as §1
Staphylococcus aureus [4] = assay: Bactericidal activity against Staphylococcus aureus CECT 86 at 0.2 mg/disk after 24 hrs by paper disk-agar diffusion method; assay type: functional; summary of the method: as §2
Escherichia coli [5] = assay: Bactericidal activity against Escherichia coli CECT 405 at 0.2 mg/disk after 24 hrs by paper disk-agar diffusion method; assay type: functional; summary of the method: as §2
Fusarium culmorum [6] = assay: Fungicidal activity against Fusarium culmorum CCM 172 at 0.2 mg/disk after 72 hrs by paper disk-agar diffusion method; assay type: functional; summary of the method: as §1
Aspergillus parasiticus [7] = assay: Fungicidal activity against Aspergillus parasiticus CECT 2681 at 0.2 mg/disk after 72 hrs by paper disk-agar diffusion method; assay type: functional; summary of the method: as §1
Salmonella typhi = assay: Bactericidal activity against Salmonella typhi CECT 409 at 0.2 mg/disk after 24 hrs by paper disk-agar diffusion method; assay type: functional, Salmonella enterica subsp. enterica serovar Typhi
Summary of the method: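 Paper disk-agar diffusion, run in triplicate. 24-h culture reactivated in nutrient broth and grown a further 24 h at 28 or 37 °C by species. 1 mL suspension mixed into 15 mL plate count agar. Four 0.5 cm disks placed per plate, incubated 24 h in the dark. Inhibition zone (mm) reported as mean ± SE of three independent experiments; vehicle disks as negative control.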

Geotrichum candidum = assay: Fungicidal activity against Geotrichum candidum CCM 245 at 0.2 mg/disk after 72 hrs by paper disk-agar diffusion method; assay type: functional; summary of the method: as §1
Bacillus cereus [8] = assay: Bactericidal activity against Bacillus cereus CECT 148 at 0.2 mg/disk after 24 hrs by paper disk-agar diffusion method relative to control; assay type: functional
[9] = test system: Pectobacterium carotovorum; assay: Bactericidal activity against Erwinia carotovora CECT 225 at 0.2 mg/disk after 24 hrs by paper disk-agar diffusion method; assay type: functional; summary of the method: as §2
Enterococcus faecalis [10] = assay: Bactericidal activity against Enterococcus faecalis CECT 481 at 0.2 mg/disk after 24 hrs by paper disk-agar diffusion method; assay type: functional; summary of the method: as §2
Escherichia coli [11] = assay: Bactericidal activity against Escherichia coli CECT 100 at 0.2 mg/disk after 24 hrs by paper disk-agar diffusion method; assay type: functional; summary of the method: as §2
Escherichia coli [12] = assay: Bactericidal activity against Escherichia coli CECT 100 at 0.2 mg/disk after 24 hrs by paper disk-agar diffusion method relative to control; assay type: functional
[13] = test system: Pectobacterium carotovorum; assay: Bactericidal activity against Erwinia carotovora CECT 225 at 0.2 mg/disk after 24 hrs by paper disk-agar diffusion method relative to control; assay type: functional
Enterococcus faecalis [14] = assay: Bactericidal activity against Enterococcus faecalis CECT 481 at 0.2 mg/disk after 24 hrs by paper disk-agar diffusion method relative to control; assay type: functional
Staphylococcus aureus [15] = assay: Bactericidal activity against Staphylococcus aureus CECT 86 at 0.2 mg/disk after 24 hrs by paper disk-agar diffusion method relative to control; assay type: functional
Escherichia coli [16] = assay: Bactericidal activity against Escherichia coli CECT 405 at 0.2 mg/disk after 24 hrs by paper disk-agar diffusion method relative to control; assay type: functional
[17] = test system: Phytophthora citrophthora; assay: Fungicidal activity against Phytophthora citrophthora CECT 2353 at 1.5 ug/disk after 72 hrs by paper disk-agar diffusion method; assay type: functional; conditions: CECT 2353, 72 h, read-out: IZ
Summary of the method: (§3)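 Fungi grown on potato dextrose agar for 7 days at 28 °C. Conidia suspended to about 10⁶/mL in 0.05% Tween 80 in sterile water. 1 mL suspension added to 15 mL PDA; four impregnated 0.5 cm disks placed after setting. Inhibition zone measured at 72 h; mean ± SE of three independent experiments. Vehicle disks as negative control; benomyl dose set per fungal species.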

Fusarium culmorum [18] = assay: Fungicidal activity against Fusarium culmorum CCM 172 at 10 ug/disk after 72 hrs by paper disk-agar diffusion method; assay type: functional; conditions: CCM 172, 72 h, read-out: IZ; summary of the method: as §3
Aspergillus parasiticus [19] = assay: Fungicidal activity against Aspergillus parasiticus CECT 2681 at 1 ug/disk after 72 hrs by paper disk-agar diffusion method; assay type: functional; conditions: CECT 2681, 72 h, read-out: IZ; summary of the method: as §3
Trichoderma viride [20] = assay: Fungicidal activity against Trichoderma viride CECT 2423 at 1 ug/disk after 72 hrs by paper disk-agar diffusion method; assay type: functional; conditions: CECT 2423, 72 h, read-out: IZ; summary of the method: as §3

For `COc1cc2c(cc1OC)C(CCCCCOC(=O)CCc1ccc(F)cc1)N(C)CC2` (stereo not given), which “inhibition zone (IZ)” value (Trichoderma viride [1]) is on record?
Its value is 8.33 mm.

And the “inhibition zone (IZ)” value (Bacillus cereus [2])?
Its value is 11.33 mm.

And the “inhibition zone (IZ)” value [3]?
The value was 6 mm.

And the “inhibition zone (IZ)” value (Staphylococcus aureus [4])?
Its value is 10.33 mm.

And the “inhibition zone (IZ)” value (Escherichia coli [5])?
Its value is 8.83 mm.

And the “inhibition zone (IZ)” value (Fusarium culmorum [6])?
Its value is 7.67 mm.

And the “inhibition zone (IZ)” value (Aspergillus parasiticus [7])?
The value was 0 mm.

And the “inhibition zone (IZ)” value (Salmonella typhi)?
The value was 9.17 mm.

What about the “inhibition zone (IZ)” value (Geotrichum candidum) of the same compound?
Its value is 8.33 mm.

What about the Activity (Bacillus cereus [8]) of the same compound?
Its Activity is 49%.

What about the “inhibition zone (IZ)” value [9] of the same compound?
The value was 11.67 mm.

What about the “inhibition zone (IZ)” value (Enterococcus faecalis [10]) of the same compound?
The value was 9.33 mm.

What about the “inhibition zone (IZ)” value (Escherichia coli [11]) of the same compound?
Its value is 11.83 mm.

What about the Activity (Escherichia coli [12]) of the same compound?
Its Activity is 46%.

With `COc1cc2c(cc1OC)C(CCCCCOC(=O)Nc1ccccc1)N(C)CC2` (stereo not given) as the compound, how does the “inhibition zone (IZ)” value (Trichoderma viride [1]) read?
Its value is 5.75 mm.

What about the “inhibition zone (IZ)” value (Bacillus cereus [2]) of the same compound?
Its value is 12.67 mm.

What about the “inhibition zone (IZ)” value [3] of the same compound?
The value was 0 mm.

What about the “inhibition zone (IZ)” value (Staphylococcus aureus [4]) of the same compound?
The value was 15 mm.

And the “inhibition zone (IZ)” value (Escherichia coli [5])?
The value was 12.33 mm.

And the “inhibition zone (IZ)” value (Fusarium culmorum [6])?
Its value is 7 mm.

And the “inhibition zone (IZ)” value (Aspergillus parasiticus [7])?
The value was 0 mm.

What about the “inhibition zone (IZ)” value (Salmonella typhi) of the same compound?
Its value is 12 mm.

And the “inhibition zone (IZ)” value (Geotrichum candidum)?
Its value is 6.25 mm.

What about the “inhibition zone (IZ)” value [9] of the same compound?
The value was 10.67 mm.

What about the “inhibition zone (IZ)” value (Enterococcus faecalis [10]) of the same compound?
Its value is 14.17 mm.

And the “inhibition zone (IZ)” value (Escherichia coli [11])?
The value was 15.17 mm.

What about the Activity (Escherichia coli [12]) of the same compound?
Its Activity is 59%.

For `COc1cc2c(cc1OC)C(CCCCCOC(=O)Nc1ccc(F)cc1)N(C)CC2` (stereo not given), which “inhibition zone (IZ)” value (Bacillus cereus [2]) is on record?
Its value is 14.33 mm.

And the Activity [13]?
Its Activity is 64%.

What about the “inhibition zone (IZ)” value (Staphylococcus aureus [4]) of the same compound?
Its value is 14 mm.

And the “inhibition zone (IZ)” value (Escherichia coli [5])?
The value was 12 mm.

What about the “inhibition zone (IZ)” value (Salmonella typhi) of the same compound?
Its value is 14.67 mm.

And the “inhibition zone (IZ)” value [9]?
The value was 22.33 mm.

What about the “inhibition zone (IZ)” value (Enterococcus faecalis [10]) of the same compound?
The value was 20 mm.

And the “inhibition zone (IZ)” value (Escherichia coli [11])?
Its value is 12.33 mm.

What about the Activity (Enterococcus faecalis [14]) of the same compound?
Its Activity is 64%.

What does the source list for `COc1ccc(NC(=O)OCCCCCC2c3cc(OC)c(OC)cc3CCN2C)cc1` (stereo not given)?
inhibition zone (IZ) (Trichoderma viride [1]): 6.17 mm; inhibition zone (IZ) (Bacillus cereus [2]): 10.33 mm; inhibition zone (IZ) [3]: 0 mm; Activity (Staphylococcus aureus [15]): 51%; inhibition zone (IZ) (Staphylococcus aureus [4]): 13.67 mm; Activity (Escherichia coli [16]): 52%; inhibition zone (IZ) (Escherichia coli [5]): 13.33 mm; inhibition zone (IZ) (Fusarium culmorum [6]): 0 mm; inhibition zone (IZ) (Aspergillus parasiticus [7]): 0 mm; inhibition zone (IZ) (Salmonella typhi): 11.33 mm; inhibition zone (IZ) (Geotrichum candidum): 6.67 mm; inhibition zone (IZ) [9]: 9.67 mm; inhibition zone (IZ) (Enterococcus faecalis [10]): 14.67 mm; inhibition zone (IZ) (Escherichia coli [11]): 11.67 mm

For `CCCCNC(=O)n1c(NC(=O)OC)nc2ccccc21` [BENOMYL], which zone of inhibition at 1.5 µg/disc [17] is on record?
Its zone of inhibition at 1.5 µg/disc is 24.5 mm.

And the zone of inhibition at 10 µg/disc (Fusarium culmorum [18])?
The zone of inhibition at 10 µg/disc was 18 mm.

What about the zone of inhibition at 1 µg/disc (Aspergillus parasiticus [19]) of the same compound?
Its zone of inhibition at 1 µg/disc is 18 mm.

And the “inhibition zone (IZ)” value (Geotrichum candidum)?
The value was 0 mm.

And the zone of inhibition at 1 µg/disc (Trichoderma viride [20])?
Its zone of inhibition at 1 µg/disc is 22 mm.
